Source: ChEMBL document CHEMBL4359879, “Synthesis and evaluation of 2-carboxy indole derivatives as potent and selective anti-leukemic agents” (Eur J Med Chem, 2019)
The source made the active and inactive calls. No cut-off for these calls is given here.

Tests used:
HL-60 [1] = assay: Induction of apoptosis in human HL60 cells at 300 nM incubated for 18 hrs by Annexin V-FITC/propidium iodide staining-based flow cytometric analysis; assay type: functional, cell-based
In short: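 CEM, HL60 or RS4;11 cells (5×10^5) treated with 300 nM or vehicle for 18 h. Stained with FITC-Annexin V in binding buffer for 15 min at 37 °C, then PI (5 μg/mL) for 3 min. Analyzed by flow cytometry.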

RS4-11 [2] = assay: Antitumor activity against human RS4:11 cells xenografted in NOD/SCID mouse assessed as increase in survival at 10 mg/kg, ip administrated 5 times per week; assay type: functional, organism-based
In short: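 Ten million RS4;11 cells were injected into the tail vein of unconditioned NOD/SCID mice. Engraftment was tracked by flow cytometry of human versus mouse CD45 in ficoll-isolated blood. When human CD45+ cells reached ≥1.5% in half of the mice, animals were randomized (n=5 per group) to vehicle (1% PVP, 4% DMSO, 95% PBS) or 10 mg/kg ip, 5x per week until death. Groups were compared by Kaplan-Meier curves and log-rank test.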

Tubulin (Homo sapiens) = Tubulin (Homo sapiens) (UniProt P68371+Q9H4B7+P0DPH7+P68366+Q13509+Q71U36+P04350+Q3ZCM7+P07437+P68363+Q9BQE3+Q6PEY2+Q13885+Q9BVA1+Q9BUF5); assay: Induction of microtubule network depolymerization in human HeLa cells assessed as formation of abnormal chromosomal segregation at 500 nM incubated for 18 hrs by DAPI staining based fluorescence microscopic method; assay type: cell-based
In short: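 HeLa cells (100,000/mL) cultured overnight on glass-bottom dishes, then exposed to 500 nM or 1 μM, or DMSO, for 18 h. Permeabilized (0.5% Triton X-100) and fixed (3.7% formaldehyde). Stained overnight at 4 °C with anti-β-tubulin, then Alexa Fluor 647 secondary for 1 h at room temperature, and DAPI 1 μg/mL for 10 min. Examined by fluorescence microscopy.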

HL-60 [3] = assay: Effect on human HL60 cells assessed as fold change in DSTYK gene expression at 1.085 uM incubated for 6 hrs by microarray-based method; assay type: functional
In short: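 HL60 cells were treated in triplicate with 1.085 µM or vehicle for 6 h. Total RNA was extracted with on-column DNase treatment and profiled on expression arrays.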

RS4-11 [4] = assay: Induction of cell cycle arrest in human RS4:11 cells assessed as effect on S phase at 300 nM incubated for 18 hrs by BrdU/propidium iodide staining based flow cytometric analysis; assay type: functional
In short: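 RS4;11 cells treated with 300 nM or DMSO vehicle for 18 h, then pulsed with 10 μM BrdU for 1 h. Harvested cells immunostained for BrdU/PI (cell cycle), γH2AX (DNA damage) and PARP (apoptosis). Multicolor flow cytometry gated G1, sub-G2-like, G2/M and sub-G0/G1 populations.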

COC(=O)c1[nH]c2cc(OC)ccc2c1-c1ccc(C(F)(F)F)cc1
Activity (HL-60 [1]): Active
Activity (RS4-11 [2]): Active
Activity (Tubulin (Homo sapiens)): Active
fold change (FC) (HL-60 [3]): 1.61
Activity (RS4-11 [4]): inactive
